Results: PMC7847313 (Journal of natural products, 2018)
Like-named read-outs stand apart in the source and are kept apart here. *1 amine or outer side, *2 acyl side, *3 side chain or, on linkers, in order; H or OH if unused. Where a SMILES comes first, the peptide text is derived from it. Bridges are numbered along the chain shown (N, C = ends). [ ]: non-standard residue; d: D form. The star is where a group is joined. Ahp(3S,6R)alloIle = CC[C@@H](C)[C@@H](C(=O)[*:2])N1C(=O)[C@@H](N[*:1])CC[C@H]1O; Propanoyl(2R-OMe,3-OSO3H) = CO[C@H](COS(=O)(=O)O)C(=O)*; NMeTyr(3-Br,OMe) = CN[C@@H](Cc1ccc(OC)c(Br)c1)C(=O)O; Cit = NC(=O)NCCC[C@H](N)C(=O)O; Butyryl = CCCC(=O)*

Experiments:
chymotrypsin [1] = target: T1, chymotrypsin (Bos taurus, UniProt P00766); test: Chymotrypsin assay; assay type: biochemical
Method in brief: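 Enzyme (4 units/mL, in cold 1 mM HCl) and BTEE (1.18 mM) in 80 mM Tris-HCl, pH 7.8, made fresh. BTEE, buffer, CaCl2 and test compound (MeOH dilution series; MeOH blank) were equilibrated at 25 °C, then enzyme added last. A256 followed continuously: 3 min uninhibited, 30 s intervals with inhibitor. Activity in BTEE units/mL; IC50 by nonlinear regression.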

[2] = cited from earlier work
[3] = system: Vibrio cholerae secreted serine protease activity; details: as low as in cultures of T2S mutants, averaged; cited from earlier work
[4] = system: NCI-H460 lung cancer cells; details: cited from earlier work
[5] = system: neuro-2a neuroblastoma cells; details: read-out: IC50 neuro-2a neuroblastoma cells; cited from earlier work
chymotrypsin [6] = target: T1, chymotrypsin; details: cited from earlier work

Structure (SMILES): CC[C@@H](C)[C@H]1C(=O)N(C)[C@@H](Cc2ccc(OC)c(Br)c2)C(=O)N[C@@H]([C@@H](C)CC)C(=O)O[C@H](C)[C@H](NC(=O)[C@H](NC(=O)[C@H](O)COS(=O)(=O)O)C(C)C)C(=O)N[C@@H](CCCCN)C(=O)N[C@H]2CC[C@@H](O)N1C2=O [Jizanpeptin A (1), Jizanpeptin A]
- IC50 (chymotrypsin [1]): > 10 µM

Structure (SMILES): CC[C@@H](C)[C@H]1C(=O)N(C)[C@@H](Cc2ccc(OC)c(Br)c2)C(=O)N[C@@H]([C@@H](C)CC)C(=O)O[C@H](C)[C@H](NC(=O)[C@H](NC(=O)[C@@H](COS(=O)(=O)O)OC)C(C)C)C(=O)N[C@@H](CCCCN)C(=O)N[C@H]2CC[C@@H](O)N1C2=O [Jizanpeptin B (2), Jizanpeptin B]
- IC50 (chymotrypsin [1]): > 10 µM

Structure (SMILES): CC[C@@H](C)[C@H]1C(=O)N(C)[C@@H](Cc2ccc(OC)c(Br)c2)C(=O)N[C@@H]([C@@H](C)CC)C(=O)O[C@H](C)[C@H](NC(=O)[C@@H](NC(=O)[C@@H](COS(=O)(=O)O)OC)C(C)C)C(=O)N[C@@H](CCCCN)C(=O)N[C@H]2CC[C@@H](O)N1C2=O [Jizanpeptin C (3), Jizanpeptin C]
- efficacy as a chymotrypsin inhibitor (chymotrypsin [1]; standardized assay conditions, up to 10 μM): full efficacy

Structure (SMILES): CC[C@@H](C)[C@H]1C(=O)N(C)[C@@H](Cc2ccc(OC)c(Br)c2)C(=O)N[C@@H]([C@@H](C)CC)C(=O)O[C@H](C)[C@H](NC(=O)[C@@H](NC(=O)[C@@H](COS(=O)(=O)O)OC)[C@@H](C)CC)C(=O)N[C@@H](CCCCN)C(=O)N[C@H]2CC[C@@H](O)N1C2=O [Jizanpeptin D (4), Jizanpeptin D] ({Propanoyl(2R-OMe,3-OSO3H)}-ITK[Ahp(3S,6R)alloIle][NMeTyr(3-Br,OMe)]I; ester 2-C)
- IC50 (chymotrypsin [1]): > 10 µM

Structure (SMILES): CC[C@@H](C)[C@H]1C(=O)N(C)[C@@H](Cc2ccc(OC)c(Br)c2)C(=O)N[C@@H]([C@@H](C)CC)C(=O)O[C@H](C)[C@H](NC(=O)[C@H](NC(=O)[C@@H](COS(=O)(=O)O)OC)C(C)C)C(=O)N[C@@H](CCCNC(=N)N)C(=O)N[C@H]2CC[C@@H](O)N1C2=O [Jizanpeptin E (5), Jizanpeptin E]
- IC50 (chymotrypsin [1]): > 10 µM

Structure (SMILES): C/C=C1/NC(=O)C(NC(=O)C(NC(=O)C(CO)OC)C(C)C)C(C)OC(=O)C(C(C)C)NC(=O)C(Cc2ccccc2)N(C)C(=O)C(Cc2ccccc2)N2C(=O)C(CCC2O)NC1=O (stereo not drawn) [dolastatin 13]
- cytotoxicity ([2]; terminal Gac): nanomolar cytotoxicity

Structure (SMILES): CC(=O)N[C@@H](CC(C)C)C(=O)N[C@@H](CC(C)C)C(=O)N[C@H](C=O)CCCNC(=N)N [leupeptin]
- reduction in fluorescence, positive control [3]: 93%

Structure (SMILES): C/C=C1\NC(=O)[C@@H](NC(=O)[C@H](CCc2ccc(O)cc2)NC(=O)[C@H](C)NC(=O)[C@H](O)COS(=O)(=O)O)[C@@H](C)OC(=O)[C@H](C(C)C)NC(=O)[C@H](Cc2ccc(O)cc2)N(C)C(=O)[C@H](Cc2ccccc2)N2C(=O)[C@H](CC[C@H]2O)NC1=O [lyngbyastatin 4]
- cytotoxicity ([2]; terminal Gac-sulfate): no cytotoxicity

Structure (SMILES): CCCC(=O)N[C@H](CCC(N)=O)C(=O)N[C@@H]1C(=O)N[C@@H](CCCNC(N)=O)C(=O)N[C@H]2CC[C@@H](O)N(C2=O)[C@@H]([C@H](C)CC)C(=O)N(C)[C@@H](Cc2ccc(OC)c(Br)c2)C(=O)N[C@@H](C(C)C)C(=O)O[C@@H]1C [symplocamide A] (Butyryl-[dQ]T[Cit][Ahp(3S,6R)alloIle][NMeTyr(3-Br,OMe)]V; ester 2-C)
- cytotoxicity to NCI-H460 lung cancer cells [4]: remarkably cytotoxic
- IC50 ([4]; read-out: IC50 NCI-H460 lung cancer cells): 0.04 µM
- IC50 [5]: 0.029 µM
- selectivity chymotrypsin over trypsin (chymotrypsin [6]): greater selectivity for chymotrypsin over trypsin
